PfG6PD inh = PfG6PD enzyme inhibitors, primary screen, biochemical, fluorescence intensity, uHTS | AID 504690, 2011 | PfGluPho enzyme, NADPH resazurin-diaphorase fluorescence | inhibition, % at 20 µM | 350,000 tested, 0.78% active;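 active = inhibition reaching at least a set limit at 20 µM in the primary screen, cut at about 59% in these data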
iPSC survival up = enhancers of single-cell hiPSC survival, primary screen, ATPlite luminescence. survival enhancement, % at 20 µM. 100% = ROCK inhibitor wells, 0% = DMSO. 360,000 tested, 0.044% active; in the data active = survival enhancement above about 18%;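 also: cells exposed to compounds for 16 hours before the ATP read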
HKDC1 inh = HKDC1 hexokinase inhibitors, primary screen, biochemical, fluorescence, uHTS; recombinant HKDC1, G6PDH/diaphorase resazurin coupled fluorescence; AID 493160, 2011; 340,000 tested, 0.16% active; Q2TB90; inhibition, % at 20 µM;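 active = inhibition above about 35% when tested at 20 µM, limit read from the data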
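Assay system – recombinant HKDC1 (HK5) hexokinase enzyme, produced in-house · Input – HKDC1 at 5 µg/mL · Reagent – glucose plus 1 mM ATP as hexokinase substrates · Timing – 90 min reaction incubation at room temperature, dark · Measured by – G6PDH/diaphorase-coupled fluorescence, 1 mM NADP, 100 µM resazurin, 525/613 nm · Benchmarks – DMSO-enzyme wells negative, buffer-substituted wells positive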
A3A deaminase = APOBEC3A ssDNA deaminase inhibitors, primary screen, selectivity assay for APOBEC3G inhibitor project, biochemical, FAM/TAMRA oligo cleavage fluorescence; DNA dC->dU-editing enzyme APOBEC-3A (Homo sapiens), P31941; recombinant A3A, FAM/TAMRA ssDNA deamination fluorescence; inhibition, % at 20 µM; 330,000 tested, 0.41% active;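 active = at least 40% inhibition at 20 µM here, with at most 30% in a related deaminase screen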
Target sequence (P31941 whole entry, looked up): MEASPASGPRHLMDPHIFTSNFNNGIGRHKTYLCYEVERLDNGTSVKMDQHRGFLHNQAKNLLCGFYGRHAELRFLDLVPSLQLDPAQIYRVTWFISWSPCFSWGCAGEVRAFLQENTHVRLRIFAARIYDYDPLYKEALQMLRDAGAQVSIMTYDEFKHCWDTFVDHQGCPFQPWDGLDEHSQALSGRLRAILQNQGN
A3G deaminase = APOBEC3G DNA deaminase inhibitors, primary screen, biochemical, fluorescence, single-stranded DNA substrate, uHTS. recombinant A3G, ssDNA deamination FAM/TAMRA fluorescence. inhibition, % at 20 µM. 330,000 tested, 0.28% active. DNA dC->dU-editing enzyme APOBEC-3G (Homo sapiens), Q9HC16;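 active = inhibition of at least 40% at 20 µM, with no more than 30% in the related APOBEC3A deaminase screen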
Target sequence (Q9HC16 whole entry, looked up): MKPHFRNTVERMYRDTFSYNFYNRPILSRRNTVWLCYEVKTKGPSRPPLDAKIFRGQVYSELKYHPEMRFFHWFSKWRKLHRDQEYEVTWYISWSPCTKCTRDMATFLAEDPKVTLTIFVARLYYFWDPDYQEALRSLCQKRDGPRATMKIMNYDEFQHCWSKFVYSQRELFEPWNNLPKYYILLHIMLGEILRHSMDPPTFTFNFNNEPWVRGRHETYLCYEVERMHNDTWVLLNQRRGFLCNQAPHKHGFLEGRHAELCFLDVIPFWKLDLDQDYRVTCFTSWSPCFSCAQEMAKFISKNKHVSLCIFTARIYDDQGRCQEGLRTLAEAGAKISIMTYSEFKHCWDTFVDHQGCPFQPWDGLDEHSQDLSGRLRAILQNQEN
HKDC1 act conf = HKDC1 hexokinase activators, confirmation, biochemical, single concentration; inhibition, % at 20 µM; AID 504708, 2011; 740 tested, 14% active; shares compounds with HKDC1 inh; recombinant HKDC1, G6PDH/diaphorase resazurin fluorescence; stronger effect = lower value;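 active = inhibition at or below a set negative limit, negative inhibition meaning the enzyme was activated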
PfGluPho conf = PfG6PD inhibitors, hit retest, confirmation, biochemical, fluorescence intensity, single concentration; shares compounds with PfG6PD inh; recombinant PfGluPho, NADPH-diaphorase-resazurin fluorescence; inhibition, % at 20 µM; 2,400 tested, 34% active;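 active = inhibition of at least 50% at 20 µM in any single replicate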
Diaphorase 10uM = diaphorase inhibitors and chemical oxidizers, confirmation, counter-screen for P. falciparum G6PD inhibitor project, biochemical, fluorescence intensity, 10 µM NADPH. AID 504862, 2011. shares compounds with PfG6PD inh. 820 tested, 39% active. diaphorase-coupled resazurin reduction, NADPH 10 uM. inhibition, % at 20 µM;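 active = average inhibition reaching 50% or more with the compound at 20 µM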;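 also: resorufin red fluorescence formed as diaphorase reduces resazurin using NADPH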
Diaphorase 30uM = diaphorase inhibitors and chemical oxidizers, confirmation, counter-screen for P. falciparum G6PD inhibitor project, biochemical, fluorescence intensity, 30 µM NADPH; inhibition, % at 20 µM; shares compounds with PfG6PD inh; 820 tested, 29% active; Diaphorase/resazurin coupled assay, resorufin fluorescence;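 active = inhibition averaging 50% or more, tested at 20 µM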
A number is an active result. Shown are actives, neighbours in structure and some others; about 1.4% of the full set was active somewhere.

`Cc1ccc(NC(=O)c2ccc(=O)[nH]c2)cc1S(=O)(=O)N1CCCCC1` gave PfG6PD inh inactive, iPSC survival up inactive, HKDC1 inh inactive, A3A deaminase inactive and A3G deaminase inactive.
Screening Cc1ccc(/C=C/C(=O)N2CCN(S(=O)(=O)/C=C/c3ccccc3)CC2)o1 returned PfG6PD inh 63, iPSC survival up inactive, HKDC1 inh inactive, A3A deaminase inactive, A3G deaminase inactive and PfGluPho conf inactive.
Screening CCCCOC(=O)C1=C(C)Nc2ncnn2C1c1ccc(OCC)c(OC)c1 (stereo not drawn) returned PfG6PD inh 61.6, iPSC survival up inactive, HKDC1 inh inactive, A3A deaminase inactive, A3G deaminase inactive and PfGluPho conf inactive.
For O=C(CCl)Nc1cccc(Oc2ccccc2)c1 the results were PfG6PD inh inactive, iPSC survival up inactive, HKDC1 inh inactive, A3A deaminase inactive and A3G deaminase inactive.
For COc1cc(Nc2cccc(-c3ccccc3)n2)cc(OC)c1OC the results were iPSC survival up inactive.
`Cc1cc(C)n(CCC(=O)N/N=C/c2ccc(Cl)c([N+](=O)[O-])c2)n1` gave PfG6PD inh inactive, iPSC survival up inactive, HKDC1 inh inactive, A3A deaminase inactive and A3G deaminase inactive.
Screening CCN(C(=O)COC(=O)CN(C)S(=O)(=O)c1ccc(NC(C)=O)cc1)C1CCS(=O)(=O)C1 (stereo not drawn) returned PfG6PD inh inactive, iPSC survival up inactive, HKDC1 inh inactive, A3A deaminase inactive and A3G deaminase inactive.
`Cc1ccc(S(=O)(=O)N2CCOCC2)cc1NC(=O)COC(=O)c1ccco1` gave PfG6PD inh inactive and iPSC survival up inactive.
`CC(C)(C)C1=CC(=Nc2ccccc2N)C=C(C(C)(C)C)C1=O` gave PfG6PD inh inactive, iPSC survival up inactive, HKDC1 inh inactive, A3A deaminase inactive and A3G deaminase inactive.
`CCOC(=O)/C(=C\c1cccc(O)c1)c1nc2sc(C)c(C)c2c(=O)[nH]1` gave PfG6PD inh 69, iPSC survival up inactive, HKDC1 inh inactive, A3A deaminase inactive, A3G deaminase inactive and PfGluPho conf inactive.
Screening O=C(O)CSc1cc(NS(=O)(=O)c2ccc(Cl)cc2)c2ccccc2c1O returned PfG6PD inh 109, iPSC survival up inactive, HKDC1 inh 65, HKDC1 act conf inactive, PfGluPho conf 91, Diaphorase 10uM 56 and Diaphorase 30uM inactive.
O=[N+]([O-])c1cccc(NC(=S)NCc2ccncc2)c1 was read as PfG6PD inh 79, iPSC survival up inactive, HKDC1 inh inactive, A3A deaminase inactive, A3G deaminase inactive and PfGluPho conf inactive.
Screening O=C(O)c1ccccc1C(=O)c1ccc2c(c1)N(Cc1cccc(F)c1)C(=O)CO2 returned PfG6PD inh 93, iPSC survival up inactive, HKDC1 inh inactive, A3A deaminase inactive, A3G deaminase inactive, PfGluPho conf 58, Diaphorase 10uM 58 and Diaphorase 30uM 52.
For Nc1n[nH]c(=S)n1/N=C1/C(=O)Nc2ccccc21 the results were PfG6PD inh 73, iPSC survival up inactive, HKDC1 inh inactive and PfGluPho conf inactive.
COc1ccc(C2Nc3cccc4cccc(c34)N2)cc1 was read as PfG6PD inh 69, iPSC survival up inactive, HKDC1 inh inactive, A3A deaminase inactive, A3G deaminase inactive and PfGluPho conf inactive.
Screening N#C/C(=C\c1ccc(OCc2ccc(Br)cc2)cc1)C(=O)Nc1cccc(C(=O)O)c1 returned PfG6PD inh inactive, iPSC survival up inactive and HKDC1 inh inactive.
CC1=C(C(=O)N(C)C)CC(CC(=O)NC2CCCCC2)C(=O)N1CCCN1CCCC1=O (stereo not drawn) was read as PfG6PD inh inactive and iPSC survival up inactive.
For CCOC(=O)c1c(-c2ccc(OC)cc2)csc1NC(=O)CCN1C(=O)c2ccccc2C1=O the results were PfG6PD inh 62, iPSC survival up inactive, HKDC1 inh inactive, A3A deaminase inactive, A3G deaminase inactive and PfGluPho conf inactive.
For O=C(CSc1ncn[nH]1)Nc1ccccc1Sc1ccc(Cl)cc1 the results were PfG6PD inh 110, iPSC survival up inactive, HKDC1 inh inactive, A3A deaminase inactive, A3G deaminase inactive, PfGluPho conf 68, Diaphorase 10uM 59 and Diaphorase 30uM 57.
COc1cccc(NC(=O)c2cccnc2)c1 was read as PfG6PD inh inactive, iPSC survival up inactive, HKDC1 inh inactive, A3A deaminase inactive and A3G deaminase inactive.
For Cc1nc2ccccn2c1-c1ccnn1S(=O)(=O)c1ccc(F)cc1 the results were PfG6PD inh 77, iPSC survival up inactive, HKDC1 inh inactive, A3A deaminase inactive, A3G deaminase inactive, PfGluPho conf 56, Diaphorase 10uM inactive and Diaphorase 30uM 59.
Screening CN1CCN(C(=S)c2ccc([N+](=O)[O-])cc2)CC1 returned PfG6PD inh 61.4, iPSC survival up inactive, HKDC1 inh inactive, A3A deaminase inactive, A3G deaminase inactive, PfGluPho conf 54.7, Diaphorase 10uM inactive and Diaphorase 30uM inactive.
For Cc1cc(Oc2ccc(=O)[nH]n2)nc(Cl)n1 the results were PfG6PD inh inactive, iPSC survival up inactive, HKDC1 inh inactive, A3A deaminase inactive and A3G deaminase inactive.
`COc1ccc(OC)c(C2CC(=O)N3CN(c4cccc(Cl)c4)CSC3=C2C#N)c1` (stereo not drawn) gave PfG6PD inh inactive, iPSC survival up inactive, HKDC1 inh inactive, A3A deaminase inactive and A3G deaminase inactive.
Screening COc1ccc(OCc2cc(C(=O)NCCN3CCCc4ccccc43)no2)c(Cl)c1 returned PfG6PD inh inactive, iPSC survival up inactive, HKDC1 inh inactive, A3A deaminase inactive and A3G deaminase inactive.
